This passage reports EC50 and Activity results from ChEMBL document CHEMBL1143014, “Cytotoxic activity of some natural and synthetic ent-kauranes” (J Nat Prod, 2007).

As a reminder, the EC50 is the midpoint of the concentration-response curve. Lower therefore signals greater potency.

What all share (format): cell-based
The test system of one data set is MCF7. The data set can be described thus: Cytotoxicity against human MCF7 cells after 72 hrs. Conditions: for EC50: Homo sapiens, MCF7, 72 h; for Activity: human, mcf7, 72 h; call rule not given here. Summed up: (§1)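 Sulforhodamine B assay run per the NCI procedure. Cells grown at 37 °C, humidified 5% CO2, in RPMI-1640 with 25 mM HEPES, […], 10% (v/v) FBS and 100 µg/mL kanamycin. Compounds dissolved in DMSO (final ≤1% v/v) and applied continuously for 72 h. EC50 is the concentration cutting cell number by 50%, interpolated from dose-response data. Assays run in triplicate. Doxorubicin served as positive control.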

The subject of the next data set is A549. The data set can be described thus: Cytotoxicity against human A549 cells after 72 hrs. Conditions: for EC50: Homo sapiens, A549, 72 h; for Activity: human, a549, 72 h. Summed up:
as §1

Data set [1] can be described thus: Cytotoxicity against human multidrug-resistant KB-VIN cells after 72 hrs. Conditions: for EC50: Homo sapiens, KBVIN; for Activity: human, kb-vin. Summed up:
as §1

The test system of a further data set is 1A9. The data set can be described thus: Cytotoxicity against human 1A9 cells after 72 hrs. Conditions: for EC50: Homo sapiens, 1A9, 72 h; for Activity: human, 1a9, 72 h. Summed up:
as §1

The test system of another data set is KB. The experiment in a line: Cytotoxicity against human KB cells after 72 hrs. Conditions: for EC50: Homo sapiens, KB; for Activity: human, kb. The essentials:
as §1

In another data set the test system is PC-3. The experiment in a line: Cytotoxicity against human PC3 cells after 72 hrs. Conditions: for EC50: Homo sapiens, PC-3, 72 h; for Activity: human, pc-3, 72 h. Summed up: as §1

SMILES strings stand for the structures.

Regarding `C=C1C(=O)[C@@]23CCC4[C@H](C(=O)OC)CCC[C@@]4(C)[C@@H]2CC[C@@H]1C3` (some centres not stated), the EC50 worked out at 5000 nM with MCF7; 4400 nM with A549; 1300 nM in data set [1]; 700 nM with 1A9; 1300 nM in the data set with KB; 3100 nM in the data set on PC-3.

Turning to `C=C1C(=O)[C@@]23CCC4[C@H](C(=O)OC)C[C@@H](OC(=O)[C@@H]5OC(c6ccccc6)=N[C@H]5c5ccccc5)C[C@@]4(C)[C@@H]2CC[C@@H]1C3` (some centres not stated), the EC50 is 11800 nM with MCF7; 2200 nM in the data set on A549; 4800 nM in data set [1]; 1800 nM in the data set on 1A9; 3000 nM with KB; 2200 nM in the data set on PC-3.

Consider `C=C1C(=O)[C@@]23CCC4[C@H](C(=O)OC)C[C@@H](OC(=O)[C@H](O)[C@@H](NC(=O)c5ccccc5)c5ccccc5)C[C@@]4(C)[C@@H]2CC[C@@H]1C3` (some centres not stated), for which the EC50 was found to be 1500 nM in the data set with MCF7; 1700 nM in the data set with A549; 3500 nM in data set [1]; 400 nM in the data set with 1A9; 2600 nM in the data set with KB; 600 nM in the data set with PC-3.

For `C=C1C(=O)[C@@]23CCC4[C@H](C(=O)OC)C[C@@H](OS(=O)(=O)c5ccc(C)cc5)C[C@@]4(C)[C@@H]2CC[C@@H]1C3` (some centres not stated), the EC50 with MCF7 came out at 4300 nM; in the data set on A549 it was 2300 nM; in data set [1], 3500 nM; with 1A9, 500 nM; in the data set with KB, 1400 nM; in the data set on PC-3 it was 2600 nM.

`C=C1C(=O)[C@@]23CCC4[C@H](C(=O)OC)C[C@@H](OC(=O)c5ccc6c(c5)OCO6)C[C@@]4(C)[C@@H]2CC[C@@H]1C3` (some centres not stated): the EC50 came out at 21400 nM with MCF7; 19000 nM with A549; 3000 nM in data set [1]; 3000 nM with 1A9; 1100 nM in the data set on KB; 9200 nM with PC-3.

`C=C1C(=O)[C@@]23CCC4[C@H](C(=O)OC)C[C@@H](OC(C)=O)C[C@@]4(C)[C@@H]2CC[C@@H]1C3` (some centres not stated): the EC50 in the data set with MCF7 is 900 nM; in the data set on A549, 3300 nM; in data set [1] it was 4000 nM; in the data set on 1A9, 500 nM; in the data set with KB, 3600 nM; with PC-3, 1400 nM.

For the molecule `C=C1C(=O)[C@@]23CCC4[C@H](C(=O)OC)C[C@@H](O)C[C@@]4(C)[C@@H]2CC[C@@H]1C3` (some centres not stated), the EC50 in the data set with MCF7 worked out at 2000 nM; in the data set on A549, 1000 nM; in data set [1], 2600 nM; in the data set with 1A9, 300 nM; with KB, 1500 nM; with PC-3 it was 4000 nM.

As to `C=C1[C@@H]2CC[C@@H]3[C@@](CCC4[C@H](C(=O)OC)C/C(=N\NS(=O)(=O)c5ccc(C)cc5)C[C@]43C)(C2)[C@@H]1O` (some centres not stated), the EC50 in the data set with MCF7 turned out to be 18000 nM; with A549, 24500 nM; in data set [1], 20400 nM; with 1A9, 7500 nM; in the data set on KB, 18100 nM; in the data set with PC-3 it was 15800 nM.

For `C=C1C(=O)[C@@]23CCC4[C@H](C(=O)OC)CC(=O)C[C@@]4(C)[C@@H]2CC[C@@H]1C3` (some centres not stated) [ATRACTYLIGENIN METHYL ESTER], the concentration giving a half-maximal response (EC50) with MCF7 worked out at 1000 nM; in the data set with A549, 3400 nM; in data set [1], 1600 nM; in the data set with 1A9, 200 nM; in the data set with KB it was 1600 nM; in the data set with PC-3 it was 1100 nM.

Take `C=C1[C@@H]2CC[C@@H]3[C@@](CCC4[C@H](C(=O)OC)C[C@@H](O)C[C@]43C)(C2)[C@@H]1O` (some centres not stated) [ATRACTYLIGENIN METHYL ESTER]: the Activity entry (in the data set with MCF7; in the data set on A549; in data set [1]; in the data set on 1A9; with KB; with PC-3) was “Not Active” each time.

As to `C=C1[C@@H]2CC[C@@H]3[C@@](CCC4[C@H](C(=O)O)C[C@@H](O)C[C@]43C)(C2)[C@@H]1O` (some centres not stated) [ATRACTYLIGENIN], the Activity entry (with MCF7; in the data set with A549; in data set [1]; in the data set with 1A9; with KB; with PC-3) was “Not Active” throughout.

Turning to `COc1cccc2c1C(=O)c1c(O)c3c(c(O)c1C2=O)C[C@@](O)(C(=O)CO)C[C@@H]3O[C@H]1C[C@H](N)[C@H](O)[C@H](C)O1` [DOXORUBICIN], the EC50 in the data set with MCF7 is 200 nM; with A549, 900 nM; in data set [1] it was 1700 nM; with 1A9 it was 100 nM; in the data set on KB, 400 nM; with PC-3 it was 2000 nM.
